In data set [1] the test system is Rattus norvegicus. Description: Antiinflammatory activity in Wister albino rat assessed as inhibition of carrageenan-induced paw edema volume at 50 mg/kg, ip administered 1 hr before carrageenan challenge measured after 4 hrs. It is filed as functional. The conditions noted are these: route intraperitoneal. The method, boiled down:
(§1)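 Wistar albino rats of either sex (pregnant females excluded), 160–190 g, 6 per group. Dosed i.p. in DMSO 1 h before 0.1 ml of 1% carrageenan in saline was injected subcutaneously into the right hind paw; DMSO-only controls. Paw volume was read by plethysmometer at 4 h against the initial volume to give oedema volume and % inhibition of oedema.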

Data set [2] deals with Rattus norvegicus. Put plainly: Antiinflammatory activity in Wister albino rat assessed as inhibition of carrageenan-induced paw edema volume at 50 mg/kg, ip administered 1 hr before carrageenan challenge measured after 4 hrs relative to indomethacin. It is filed as functional. Details: scale not given: the % may be the effect or the level left. The conditions noted are these: route intraperitoneal. The method in brief: as §1

Data set [3] has as its system Rattus norvegicus. Description: Antiinflammatory activity in ip dosed Wister albino rat assessed as inhibition of carrageenan-induced paw edema volume administered 1 hr before carrageenan challenge measured after 4 hrs. It is filed as functional. The method, boiled down:
as §1

Data set [4] concerns Rattus norvegicus. Description: Antiinflammatory activity in Wister albino rat assessed as inhibition of carrageenan-induced paw edema volume at 10 mg/kg, ip administered 1 hr before carrageenan challenge measured after 4 hrs. The data set is classed as functional. The conditions noted are these: route intraperitoneal. The method in brief: as §1
The test system of data set [5] is Rattus norvegicus. Description: Antiinflammatory activity against carrageenan-induced inflammation in albino rat 6-day-old air pouch model assessed as inhibition of PGE2 level at 50 mg/kg, po administered prior to carrageenan challenge measured after 6 hrs. The data set is classed as functional. The method, boiled down: (§2)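 Male albino rats, 200–250 g, 6 per group. Air pouch raised by subcutaneous dorsal air: 20 ml on day 1, 10 ml two days later, 10 ml on day 5. On day 6, oral dosing in saline with a few drops of Tween 80, then 2 ml of 1% carrageenan in saline into the pouch. Exudate was aspirated 6 h later under ether, frozen at −20 °C, and PGE2 measured by ELISA (pg/ml).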

Data set [6] relates to Rattus norvegicus. Description: Gastrointestinal toxicity in fasted albino rat assessed ulcer index at 50 mg/kg, po administered for 3 days measured after 1 hr of last dose. It is filed as organism-based. The settings on record: in vivo. Further details: dose 50 mg/kg, route oral. The method in brief:
(§3)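 Albino rats of either sex (pregnant excluded), 130–150 g, 6 per group, fasted 18 h. Dosed orally for 3 consecutive days in saline with a few drops of Tween 80. Killed 1 h after the last dose; stomach opened along the greater curvature, rinsed, and mucosa examined at 10× for lesions. Ulcer index computed from % incidence/10, mean ulcer number and severity.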

The test system of data set [7] is Rattus norvegicus. Put plainly: Antiinflammatory activity in Wister albino rat assessed as inhibition of carrageenan-induced paw edema volume at 20 mg/kg, ip administered 1 hr before carrageenan challenge measured after 4 hrs. The data set is classed as functional. The conditions noted are these: route intraperitoneal. The method, boiled down:
as §1

Data set [8] has as its system Rattus norvegicus. Put plainly: Gastrointestinal toxicity in fasted albino rat assessed ulcer index at 10 mg/kg, po administered for 3 days measured after 1 hr of last dose. The data set is classed as organism-based. Further details: dose 10 mg/kg, route oral. The settings on record: in vivo. The method in brief: as §3
Data set [9] has as its system Rattus norvegicus. Put plainly: Antiinflammatory activity against carrageenan-induced inflammation in albino rat 6-day-old air pouch model assessed as inhibition of PGE2 level at 10 mg/kg, po administered prior to carrageenan challenge measured after 6 hrs. It is filed as functional. The method, boiled down: as §2

Take `NC(=S)N1N=C(c2ccccc2)CC1c1ccccc1OCCOc1ccccc1C1CC(c2ccccc2)=NN1C(N)=S` (stereo not given): the inhibition in vivo at 50 mg/kg in data set [1] turned out to be 24.5%. The Activity in data set [2] is given as 36.3%.

As to `NC(=S)N1N=C(c2ccc(Cl)cc2)CC1c1ccccc1OCCOc1ccccc1C1CC(c2ccc(Cl)cc2)=NN1C(N)=S` (stereo not given), the inhibition in vivo at 50 mg/kg in [1] is 55.2%. For the same compound, in data set [3], the 50% effective dose (ED50) was found to be 34.6 mg/kg. The inhibition in vivo at 10 mg/kg in [4] amounted to 50.3%. The Activity in [2] amounted to 81.8%; in data set [5] it was 110.83 pg/mL. Besides, the UI in data set [6] is given as 12.16. Besides, the inhibition in vivo at 20 mg/kg in [7] was found to be 53.7%.

As to `NC(=S)N1N=C(c2cccs2)CC1c1ccccc1OCCOc1ccccc1C1CC(c2cccs2)=NN1C(N)=S` (stereo not given), the inhibition in vivo at 50 mg/kg in data set [1] amounted to 67.5%. The ED50 in data set [3] was found to be 28.8 mg/kg. In addition, in data set [4], the inhibition in vivo at 10 mg/kg was 59.7%. Further, the Activity in [2] stood at 100%; in data set [5] it was 96.5 pg/mL. In addition, the UI in data set [6] stood at 14.33. Moreover, the inhibition in vivo at 20 mg/kg in data set [7] is 61.6%.

As to `Cc1ccc(C2=NN(C(N)=O)C(c3ccccc3OCCOc3ccccc3C3CC(c4ccc(C)cc4)=NN3C(N)=O)C2)cc1` (stereo not given), in data set [1], the inhibition in vivo at 50 mg/kg is 22.7%. For the same compound, the Activity in [2] worked out at 33.6%.

Regarding `COc1ccc2c(c1)c(CC(=O)O)c(C)n2C(=O)c1ccc(Cl)cc1` [INDOMETHACIN], the inhibition in vivo at 10 mg/kg in [4] is 67.5%. In addition, the UI in data set [8] turned out to be 13.49. Also, the Activity in data set [9] was found to be 98.33 pg/mL.

As to `NC(=S)N1N=C(c2ccc(F)cc2)CC1c1ccccc1OCCOc1ccccc1C1CC(c2ccc(F)cc2)=NN1C(N)=S` (stereo not given), in data set [1], the inhibition in vivo at 50 mg/kg was determined as 48%. Further, in data set [3], the median effective dose (ED50) was 40.8 mg/kg. The inhibition in vivo at 10 mg/kg in data set [4] amounted to 40.9%. The values for the Activity in data set [2] and in data set [5] were 71.1% and 114.67 pg/mL, respectively. In addition, in data set [6], the UI is given as 11.51. For the same compound, the inhibition in vivo at 20 mg/kg in [7] is 43.2%.

`Cc1ccc(C2=NN(C(N)=S)C(c3ccccc3OCCOc3ccccc3C3CC(c4ccc(C)cc4)=NN3C(N)=S)C2)cc1` (stereo not given): in data set [1], the inhibition in vivo at 50 mg/kg worked out at 36.8%. The Activity in [2] is 54.5%.

As to `NC(=O)N1N=C(c2ccc(Cl)cc2)CC1c1ccccc1OCCOc1ccccc1C1CC(c2ccc(Cl)cc2)=NN1C(N)=O` (stereo not given), the inhibition in vivo at 50 mg/kg in data set [1] was determined as 45.3%. The Activity in [2] turned out to be 67.1%.

Take `NC(=S)N1N=C(c2ccccc2)CC1c1ccc(OCCOc2ccc(C3CC(c4ccccc4)=NN3C(N)=S)cc2)cc1` (stereo not given): the inhibition in vivo at 50 mg/kg in [1] was 83.5%. In data set [3], the median effective dose (ED50) amounted to 23.1 mg/kg. Besides, the inhibition in vivo at 10 mg/kg in [4] is 74.4%. Besides, the Activity in data set [2] was 123.7%; in [5] it was 83.33 pg/mL. In data set [6], the UI turned out to be 18.5. Besides, the inhibition in vivo at 20 mg/kg in data set [7] is 79.5%.

As to `NC(=O)N1N=C(c2ccc(F)cc2)CC1c1ccccc1OCCOc1ccccc1C1CC(c2ccc(F)cc2)=NN1C(N)=O` (stereo not given), the inhibition in vivo at 50 mg/kg in [1] stood at 20.8%. The Activity in [2] came to 30.8%.

Take `Cc1ccc(C2=NN(C(N)=S)C(c3ccc(OCCOc4ccc(C5CC(c6ccc(C)cc6)=NN5C(N)=S)cc4)cc3)C2)cc1` (stereo not given): the inhibition in vivo at 50 mg/kg in [1] turned out to be 34.7%. Moreover, in [2], the Activity stood at 51.4%.

In the case of `NC(=O)N1N=C(c2ccccc2)CC1c1ccccc1OCCOc1ccccc1C1CC(c2ccccc2)=NN1C(N)=O` (stereo not given), in data set [1], the inhibition in vivo at 50 mg/kg came out at 43.2%. Further, the Activity in data set [2] stood at 64%.
